Screens (PubChem)
FXN GAA850 act = increases GAA850 frataxin promoter reporter activity; AID 540364; HEK293 lucGAA850 FXN promoter luciferase reporter, 24 h; percent of 10 µM SAHA response; activation, % at 6 µM; 360,000 compounds, 0.56% hits;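 active means activation above the average of all compounds screened plus 3 SD, cutoff fixed separately per campaign, cut at about 7.5% in these data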;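 further: 0% = DMSO wells and 100% = 10 µM SAHA wells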
MC4R antag cAMP = antagonists of human melanocortin 4 receptor (MC4R) | inhibition, % at 6.5 µM | AID 540295 | 360,000 compounds, 0.48% hits | MC4R-expressing cells, MTII-stimulated cAMP, LANCE TR-FRET;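 active means inhibition above its plate's cutoff, the mean of tested wells on that plate plus 3 SD, cut at about 29% in these data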;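 further: 0% = Melanotan II alone and 100% = Melanotan II plus saturating MCL0020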
Target sequence (P32245 whole entry, looked up): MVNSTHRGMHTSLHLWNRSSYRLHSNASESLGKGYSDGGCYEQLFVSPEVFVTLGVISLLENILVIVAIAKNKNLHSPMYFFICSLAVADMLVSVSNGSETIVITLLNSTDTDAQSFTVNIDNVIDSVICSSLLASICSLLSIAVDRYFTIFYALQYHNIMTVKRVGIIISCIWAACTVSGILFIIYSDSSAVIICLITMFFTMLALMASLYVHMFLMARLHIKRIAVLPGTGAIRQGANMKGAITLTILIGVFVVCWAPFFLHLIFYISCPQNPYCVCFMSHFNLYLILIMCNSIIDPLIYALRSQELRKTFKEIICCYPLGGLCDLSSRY
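System: U2OS-MC4R stable cell line; Technique: Eu-cAMP/anti-cAMP TR-FRET, emission 671 nm; Repeats: single well per compound; Also added: Melanotan II; Dosing: one concentration, 6.5 µM nominal; Schedule: 30-min compound, 1-h challenge, 1-h detection, room temperature.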
HTR2A ag = activates the mouse 5-HT2A serotonin receptor; activation, % at 7.6 µM; CHO-K1 mHTR2A beta-arrestin complementation, luminescence; percent of 30 µM serotonin response; AID 624169; 360,000 compounds, 0.66% hits;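 active means activation above a run cutoff, the mean activation of all tested compounds plus 3 SD, cut at about 14% in these data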;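 further: 0% = plate median of compound wells and 100% = 30 µM serotonin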
AHR activator = human AHR activation | AID 2796 | 320,000 compounds, 2.5% hits | P35869 | AHR-responsive luciferase reporter cells, luminescence | activation, % at 5 µM; in the data active means activation above about 47%;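 further: 0% = vehicle wells and 100% = reference agonist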
MC4R ag barr = agonists of human melanocortin 4 receptor (MC4R) beta-arrestin | P32245 | U2OS MC4R beta-arrestin complementation, luminescence; percent of melanotan II response, DMSO zero | activation, % at 8.9 µM | 360,000 compounds, 0.98% hits | AID 540308;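 active means activation above a per-plate cutoff, the mean activation of sample wells on that plate plus 3 SD, cut at about 8% in these data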
GAA30 counter = activates GAA30 frataxin promoter, counter-screen for GAA850 activators. 1,900 compounds, 66% hits. HEK293 lucGAA30 FXN promoter luciferase, 24 h; DMSO = 0%, 5 µM ipriflavone = 100%. AID 588350. shares compounds with FXN GAA850 act. activation, % at 6 µM;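 active means mean activation above the mean of solvent-only control wells plus 3 SD, cut at about 22% in these data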;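 further: counterscreen of GAA850 promoter hits where activity marks nonselective or luminescence artifacts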
FXN GAA850 conf = GAA850 FXN promoter activation confirmation. shares compounds with FXN GAA850 act. HEK293 lucGAA850 FXN promoter luciferase reporter, 24 h; 100% = activation by SAHA. activation, % at 6 µM. 1,900 compounds, 86% hits;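 active means mean activation above a set limit taken from the primary screen, cut at about 8% in these data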;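 further: 0% = DMSO wells and 100% = 10 µM SAHA wells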
Numbers without * were called inactive; · = no result shown. Shown are actives, neighbours in structure and some others; about 4.7% of the full set was active somewhere.

SMILES	FXN GAA850 act	MC4R antag cAMP	HTR2A ag	AHR activator	MC4R ag barr	GAA30 counter	FXN GAA850 conf
COc1cc2sc3cc(NCc4ccc(C)o4)ccc3c(=O)c2cc1OC	11*	4	-4	9	-1	109*	35*
CC(C)c1c(C(=O)N/N=C/c2ccc(OCc3ccc(F)cc3)cc2)nnn1-c1nonc1N	-1	13	-1	1	3	·	·
O=C(O)c1ccc(-c2sc(Nc3ccccc3)n[n+]2-c2ccccc2)cc1	0	3	3	43	1	·	·
CN(C)CCCN(C(=O)c1ccc2c(c1)CCCC2)c1nc2ccc(F)cc2s1	0	-4	-6	1	6	·	·
COc1cccc(N2CCN(C(=O)C3CCN(S(=O)(=O)c4ccc5c(c4)CC(C)N5C(C)=O)CC3)CC2)c1 (stereo not drawn)	-2	8	2	-1	-2	·	·
Cc1ccc(/C=N/NC(=O)c2cccs2)cc1[N+](=O)[O-]	8.3*	-9	1	14	-3	103*	42*
COc1ccc(C(=O)c2sc(Nc3ccccc3F)nc2N)cc1	8.1*	0	4	39	-1	81*	43*
CCOC(=O)c1cnc(SCc2ccccc2)nc1N	9.9*	-7	2	-2	4	117*	39*
CCOc1ccccc1N1CCN(C(=O)c2ccccc2OCc2c(C)noc2C)CC1	2	11	-6	1	0	·	·
OC(c1cc(F)cc(Cl)c1)c1ncc(-c2ccccc2C(F)(F)F)[nH]1 (stereo not drawn)	1	-2	0	·	-2	·	·
Cn1c(O)c(N=NC(=O)c2ccco2)c2ccccc21	8.4*	-33	6	42	1	144*	38*
Cc1ccc(C2CC(=O)C(C=NCCN3CCN(CC(=O)Nc4cc(C)cc(C)c4)CC3)=C(O)C2)cc1 (stereo not drawn)	8.5*	-2	7	·	-3	13	6
Cc1ccc(NC(=O)C2CCCN(c3ncccn3)C2)cc1F (stereo not drawn)	7.6*	2	-3	17	0	113*	32*
O=C(Nc1nc2ccc(Cl)cc2s1)c1ccc(Br)o1	0	14	10	20	4	·	·
CCC(CC)c1nnc(NC(=O)CN2C(=O)C3C4C=CC(C4)C3C2=O)s1 (stereo not drawn)	9.9*	6	-5	2	1	14	7
Cc1ccc(S(=O)(=O)N2CCOCC2)c2nsnc12	0	-1	2	-1	0	·	·
COc1ccccc1-c1noc2ncnc(Nc3cccc(C)c3C)c12	2	3	-6	0	-1	·	·
COc1cc2c(cc1OC)/C(=C/C(=O)c1ccccc1F)NCC2	8.3*	-5	2	·	-2	17	12*
CCCCOP(=O)(c1ccc(N(C)C)cc1)C(O)c1c(Cl)cccc1Cl (stereo not drawn)	16*	1	0	1	0	17	11*
COc1cccc(C(=O)Oc2c(CN3CCOCC3)cc(Cl)c3cccnc23)c1	8.2*	-6	-14	8	-1	16	8.3*
CCS(=O)(=O)N1Cc2ccccc2CC1C(=O)Nc1nccs1 (stereo not drawn)	8.2*	0	1	27	-1	109*	38*
O=C(CN1CCCCCC1)Nc1nc2ccccc2s1	4	-1	4	·	-1	·	·
O=C1NC[C@H](Cc2ccccc2)N(C[C@@H]2CCCN2C[C@H](Cc2ccccc2)N2C[C@H](Cc3ccccc3)N(CCc3ccccc3)C(=O)C2=O)C1=O	·	·	9	·	·	·	·
CCN(C(=O)CN1C(=O)NC2(CCC(C)CC2)C1=O)C1CCCCC1 (stereo not drawn)	1	1	-1	·	-1	·	·
COc1ccc(OC)c(CN2C(=O)CN(S(C)(=O)=O)CC2(C)C(=O)Nc2c(C)cccc2C)c1 (stereo not drawn)	·	·	2	·	·	·	·
SMILES	FXN GAA850 act	MC4R antag cAMP	HTR2A ag	AHR activator	MC4R ag barr	GAA30 counter	FXN GAA850 conf
O=C(N/N=C/c1ccccn1)c1cc([N+](=O)[O-])cc([N+](=O)[O-])c1	14*	13	-2	15	-5	-82	-17
Cc1cccc(OCCCCCn2ccnc2)c1C	-1	-1	-3	22	-1	·	·
Cc1noc(C)c1COc1ccc(C(=O)NNC(=O)c2ccccc2F)cc1	-4	-8	3	0	-2	·	·
S=C(Nc1ccccc1)Nc1ccccc1Br	0	10	7	0	-1	·	·
O=C(O)c1cccc(N/N=C/c2sc(N3CCOCC3)nc2-c2ccccc2)c1	11*	-2	2	8	1	133*	39*
CC(=O)c1ccc2oc3ccccc3c(=O)c2c1	8.6*	7	9	-5	-2	87*	33*
Cc1ccsc1/C=C/c1ccc2cccc(O)c2n1	8.5*	-2	-9	94*	-5	4	24*
O=C1NC(=S)N/C1=C\C=C\c1ccccc1	2	3	-4	-6	1	·	·
O=C(Nc1ccc(N2CCCC2)c(Cl)c1)c1ccc([N+](=O)[O-])o1	18*	4	0	·	-1	118*	70*
CCCCOC(=O)Nc1ccc(N2CCCCC2)cc1	8.1*	-4	-1	0	1	93*	31*
CCc1nc2ccc(C(=O)NCc3ccc4c(c3)OCO4)cn2c1N(CC)CCN(C)C	-2	21	-11	·	-1	·	·
COc1ccc(Nc2cc(Nc3cccc(OC)c3)ncn2)cc1	7.8*	-5	-11	11	-2	85*	26*
O=C1CC(c2ccccc2)CC2=C1C1(CCCC1)N=C(Nc1nc3ccccc3o1)N2 (stereo not drawn)	1	-1	-1	·	0	·	·
Cc1cc2[nH]c3c(c[n+](C)c4ccccc34)c2cc1C	10*	17	-2	6	4	-14	95*
O=C1/C(=C/c2cccs2)SC(=S)N1CC(=O)N1CCCCC1CCO (stereo not drawn)	1	-11	-6	3	-3	·	·
CCCCS/C(N)=N/N=C/c1ccccc1O	7.7*	-5	-1	1	-2	110*	28*
Cc1cccc(C)c1NC(=O)CN(C)C(C)C(=O)NCC(=O)Nc1ccc(F)c(F)c1F (stereo not drawn)	-1	-2	-5	3	-1	·	·
C/C(=N\NC(=O)c1cc2c(s1)CCC(C)C2)c1ccc[nH]1 (stereo not drawn)	3	10	0	40	0	·	·
